Measurements: ChEMBL document CHEMBL1148871, “Novel potent antimitotic heterocyclic ketones: synthesis, antiproliferative activity, and structure-activity relationships” (Bioorg Med Chem Lett, 2007)
Blank lines part the entries; values can stand above or below the compound they belong to.

Columns and labels:
[1] = system: CCRF-CEM; experiment: Antiproliferative activity against human CEM cells; type: functional, cell-based
[2] = Antiproliferative activity against human DND1 cells; type: functional, cell-based
[3] = system: DU-145; experiment: Antiproliferative activity against human DU145 cells; type: functional, cell-based
[4] = system: MCF7; experiment: Antiproliferative activity against human MCF7 cells; type: functional, cell-based
[5] = system: MOLT-3; experiment: Antiproliferative activity against human Molt3 cells; type: functional, cell-based
[6] = system: Bel-7402; experiment: Antiproliferative activity against human Bel7402 cells; type: functional, cell-based
[7] = system: PC-3; experiment: Antiproliferative activity against human PC3 cells; type: functional, cell-based
[8] = biological target: T1, Tubulin (Homo sapiens) (UniProt P68371+Q9H4B7+P0DPH7+P68366+Q13509+Q71U36+P04350+Q3ZCM7+P07437+P68363+Q9BQE3+Q6PEY2+Q13885+Q9BVA1+Q9BUF5); experiment: Inhibition of tubulin polymerization; type: protein-complex assay
Procedure, shortened: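 Purified […] in reaction buffer with GTP and Mg²⁺ was incubated for assembly with or without test compound (1–5 uM), with vincristine or paclitaxel (20 uM) as controls. Assembly was read as OD at 340 nm every 2 min. Each point is the mean of two independent experiments.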

[9] = biological target: T1, Tubulin (Homo sapiens); experiment: Inhibition of tubulin polymerization at 20 uM; type: protein-complex assay

SMILES: COc1cc(C(=O)c2ccc3occc3c2)cc(OC)c1OC
- IC50 [1]: 288 nM

SMILES: COc1cc([C@@H]2c3cc4c(cc3C(O)[C@H]3COC(=O)[C@H]23)OCO4)cc(OC)c1OC (single isomer, unassigned) [PODOFILOX]
- IC50 [2]: 12 nM

SMILES: CCn1c2ccccc2c2cc(NS(=O)(=O)c3cc(OC)c(OC)c(OC)c3)ccc21
- IC50 [3]: 603 nM
- IC50 [4]: 89 nM
- IC50 [5]: 20 nM
- IC50 [6]: 201 nM
- IC50 [1]: 56 nM
- IC50 [7]: 201 nM
- IC50 [2]: 89 nM

SMILES: CCn1c2ccccc2c2cc(C(=O)c3cc(OC)c(OC)c(OC)c3)ccc21
- IC50 [3]: 39 nM
- IC50 [4]: 26 nM
- IC50 [5]: 51 nM
- IC50 [6]: 90 nM
- IC50 [1]: 90 nM
- IC50 [7]: 103 nM
- IC50 [2]: 21 nM
- Activity [8]: Dose-dependent effect

SMILES: COc1cc(C(=O)c2ccc3[nH]ccc3c2)cc(OC)c1OC
- IC50 [1]: 225 nM

SMILES: COc1ccc(/C=C\c2cc(OC)c(OC)c(OC)c2)cc1O [COMBRETASTATIN A4]
- IC50 [2]: 2.5 nM

SMILES: CC[C@]1(O)C[C@H]2CN(CCc3c([nH]c4ccccc34)[C@@](C(=O)OC)(c3cc4c(cc3OC)N(C=O)[C@H]3[C@@](O)(C(=O)OC)[C@H](OC(C)=O)[C@]5(CC)C=CCN6CC[C@]43[C@@H]65)C2)C1
- inhibition [9]: 87%

SMILES: CCn1c2ccccc2c2cc(NS(=O)(=O)c3cc(OC)ccc3OC)ccc21
- IC50 [1]: 61 nM

SMILES: COc1cc(C(=O)c2ccc3sccc3c2)cc(OC)c1OC
- IC50 [1]: 303 nM

SMILES: CCn1c2ccccc2c2cc(NS(=O)(=O)c3ccc(OC)cc3OC)ccc21
- IC50 [1]: 57 nM

SMILES: CCn1c2ccccc2c2cc(C(O)c3cc(OC)c(OC)c(OC)c3)ccc21 (centres undefined)
- IC50 [1]: 192 nM

Second part, led by results:

- IC50 [1]: 1010 nM
SMILES: COc1ccc(C(=O)c2ccc3c(ccn3C)c2)c(OC)n1

- IC50 [1]: 555 nM
SMILES: CCn1c2ccccc2c2cc(C(=O)c3ccc(OC)nc3OC)ccc21

- IC50 [3]: 26 nM
- IC50 [4]: 9.2 nM
- IC50 [5]: 18 nM
- IC50 [6]: 21 nM
- IC50 [1]: 18 nM
- IC50 [7]: 25 nM
SMILES: COc1cc(C(=O)c2ccc3c(ccn3C)c2)cc(OC)c1OC
- IC50 [2]: 15 nM

- IC50 [1]: 1130 nM
SMILES: COc1ccc(C(=O)c2ccc3c(ccn3C)c2)cc1

- IC50 [1]: 307 nM
SMILES: COc1cc(C(=O)c2cccc3ccn(C)c23)cc(OC)c1OC

- IC50 [3]: 34 nM
- IC50 [4]: 85 nM
- IC50 [5]: 24 nM
- IC50 [6]: 44 nM
- IC50 [1]: 102 nM
- IC50 [7]: 203 nM
SMILES: COc1ccc(C(=O)c2ccc3c(ccn3C)c2)c(OC)c1
- IC50 [2]: 118 nM

- IC50 [3]: 103 nM
- IC50 [4]: 44 nM
- IC50 [5]: 38 nM
- IC50 [6]: 88 nM
- IC50 [1]: 59 nM
- IC50 [7]: 117 nM
SMILES: COc1cc(C(O)c2ccc3c(ccn3C)c2)cc(OC)c1OC (centres undefined)
- IC50 [2]: 59 nM

- IC50 [1]: 1690 nM
SMILES: COc1ccc(C(=O)c2ccc3c(ccn3C)c2)cc1OC

- IC50 [1]: 2370 nM
SMILES: COc1ccc(OC)c(C(=O)c2ccc3c(ccn3C)c2)c1

- IC50 [1]: 1690 nM
SMILES: COc1cc(OC)cc(C(=O)c2ccc3c(ccn3C)c2)c1

- IC50 [3]: 75 nM
- IC50 [4]: 24 nM
- IC50 [5]: 18 nM
- IC50 [6]: 27 nM
- IC50 [1]: 30 nM
- IC50 [7]: 75 nM
SMILES: COc1cc(C(=O)c2ccc3ccn(C)c3c2)cc(OC)c1OC
- IC50 [2]: 27 nM
